Data from ChEMBL document CHEMBL2203081 (Bioorg Med Chem Lett, 2012).
The source made the active and inactive calls. The calls are words filed in the database; no cut-off is given here.

Assays:
[1] = target: Casein kinase I isoform epsilon (Homo sapiens) (UniProt P49674); assay: Inhibition of CSNK1E assessed as residual activity at 10 uM relative to control
How it was run: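 Competition kinase-binding assay (KINOMEscan) across a non-redundant panel of 329 kinases beyond the radiometric panel; residual binding expressed relative to control.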

[2] = target: STE20/SPS1-related proline-alanine-rich protein kinase (Homo sapiens) (UniProt Q9UEW8); assay: Inhibition of STK39 assessed as residual activity at 10 uM relative to control
[3] = target: Mitogen-activated protein kinase 9 (Homo sapiens) (UniProt P45984); assay: Inhibition of JNK2 assessed as residual activity at 1 uM
How it was run: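 Radioactivity-based enzymatic activity assay of the named kinase, run as part of a 131-kinase specificity panel at the National Centre for Protein Kinase Profiling (Dundee). Residual activity was read at the stated single inhibitor concentration.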

[4] = target: Ephrin type-B receptor 4 (Homo sapiens) (UniProt P54760); assay: Inhibition of EPH-B4 assessed as residual activity at 1 uM
How it was run: (§1)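 Standard radioactivity-based enzymatic kinase assays on a 131-kinase panel run by the Dundee profiling service; residual kinase activity recorded.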

[5] = target: Ribosomal protein S6 kinase alpha-5 (Homo sapiens) (UniProt O75582); assay: Inhibition of RPS6KA5 N-terminal domain 1 assessed as residual activity at 10 uM relative to control
[6] = target: T1, Serine/threonine-protein kinase D1 (Homo sapiens) (UniProt Q15139); assay: Inhibition of PRKD1 assessed as residual activity at 10 uM relative to control
T1 sequence (whole entry): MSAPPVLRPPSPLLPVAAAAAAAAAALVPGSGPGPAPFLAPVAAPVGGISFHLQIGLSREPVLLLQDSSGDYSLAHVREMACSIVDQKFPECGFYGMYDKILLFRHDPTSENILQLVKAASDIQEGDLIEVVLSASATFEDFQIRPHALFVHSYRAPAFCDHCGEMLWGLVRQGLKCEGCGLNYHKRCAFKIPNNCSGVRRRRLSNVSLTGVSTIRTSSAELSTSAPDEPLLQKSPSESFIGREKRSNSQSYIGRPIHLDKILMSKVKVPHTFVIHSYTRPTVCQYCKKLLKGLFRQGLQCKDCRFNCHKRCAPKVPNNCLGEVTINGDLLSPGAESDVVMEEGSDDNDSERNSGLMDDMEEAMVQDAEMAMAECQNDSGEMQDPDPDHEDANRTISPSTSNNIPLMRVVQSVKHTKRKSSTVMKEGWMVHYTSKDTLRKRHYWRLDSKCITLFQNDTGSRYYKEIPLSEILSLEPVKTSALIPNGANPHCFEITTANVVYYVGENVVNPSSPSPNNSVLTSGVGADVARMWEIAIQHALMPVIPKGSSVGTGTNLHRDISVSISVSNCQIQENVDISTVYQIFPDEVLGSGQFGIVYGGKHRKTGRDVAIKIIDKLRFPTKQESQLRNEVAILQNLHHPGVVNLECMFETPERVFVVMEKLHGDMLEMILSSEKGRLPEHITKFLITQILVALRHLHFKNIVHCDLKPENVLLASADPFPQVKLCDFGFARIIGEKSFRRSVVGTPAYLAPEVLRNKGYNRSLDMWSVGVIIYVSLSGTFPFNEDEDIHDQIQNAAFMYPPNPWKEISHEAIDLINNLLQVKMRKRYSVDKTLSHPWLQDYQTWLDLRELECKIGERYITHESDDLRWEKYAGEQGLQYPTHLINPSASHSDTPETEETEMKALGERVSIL

[7] = target: Protein kinase C eta type (Homo sapiens) (UniProt P24723); assay: Inhibition of PRKCH assessed as residual activity at 10 uM relative to control
Mus musculus = assay: Inhibition of LRRK2 in mouse assessed as inhibition of Ser910 autophosphorylation in spleen at 100 mg/kg, ip by immunoblot method; type: functional, organism-based; parameters: dose 100 mg/kg
[8] = Inhibition of FLT3 ITD mutant assessed as residual activity at 10 uM relative to control
[9] = target: T2, Ephrin type-B receptor 3 (Homo sapiens) (UniProt P54753); assay: Inhibition of EPH-B3 assessed as residual activity at 10 uM; how it was run: as §1
T2 sequence (whole entry): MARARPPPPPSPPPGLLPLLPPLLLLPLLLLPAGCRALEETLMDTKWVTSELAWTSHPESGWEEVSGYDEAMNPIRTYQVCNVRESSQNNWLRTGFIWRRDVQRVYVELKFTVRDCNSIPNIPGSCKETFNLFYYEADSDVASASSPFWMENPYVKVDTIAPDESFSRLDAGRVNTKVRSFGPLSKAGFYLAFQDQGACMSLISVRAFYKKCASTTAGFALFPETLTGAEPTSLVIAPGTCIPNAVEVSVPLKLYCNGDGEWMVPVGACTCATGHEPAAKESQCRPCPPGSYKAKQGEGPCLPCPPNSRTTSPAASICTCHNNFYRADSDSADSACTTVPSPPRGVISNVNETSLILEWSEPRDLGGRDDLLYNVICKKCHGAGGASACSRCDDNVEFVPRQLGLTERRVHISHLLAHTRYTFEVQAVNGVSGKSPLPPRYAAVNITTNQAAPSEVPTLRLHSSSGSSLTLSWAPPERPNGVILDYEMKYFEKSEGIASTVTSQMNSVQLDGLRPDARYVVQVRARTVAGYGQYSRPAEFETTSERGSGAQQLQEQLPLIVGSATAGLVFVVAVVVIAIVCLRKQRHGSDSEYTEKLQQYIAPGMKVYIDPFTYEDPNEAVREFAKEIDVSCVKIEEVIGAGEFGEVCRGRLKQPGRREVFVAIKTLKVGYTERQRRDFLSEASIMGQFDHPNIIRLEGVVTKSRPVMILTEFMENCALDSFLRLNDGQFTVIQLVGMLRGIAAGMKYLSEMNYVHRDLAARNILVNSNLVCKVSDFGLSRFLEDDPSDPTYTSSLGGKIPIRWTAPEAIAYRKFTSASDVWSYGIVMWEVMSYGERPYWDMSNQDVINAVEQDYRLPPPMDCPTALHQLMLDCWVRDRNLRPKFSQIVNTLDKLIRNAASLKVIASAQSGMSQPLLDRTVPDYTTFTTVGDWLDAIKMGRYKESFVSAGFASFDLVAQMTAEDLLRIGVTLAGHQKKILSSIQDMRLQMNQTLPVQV

[10] = target: High affinity nerve growth factor receptor (Homo sapiens) (UniProt P04629); assay: Inhibition of TrkA assessed as residual activity at 1 uM
[11] = target: Testis-specific serine/threonine-protein kinase 1 (Homo sapiens) (UniProt Q9BXA7); assay: Inhibition of TSSK1 assessed as residual activity at 1 uM
[12] = target: Serine/threonine-protein kinase 3 (Homo sapiens) (UniProt Q13188); assay: Inhibition of MST2 assessed as residual activity at 10 uM relative to control
[13] = target: Mitogen-activated protein kinase kinase kinase 9 (Homo sapiens) (UniProt P80192); assay: Inhibition of MLK1 assessed as residual activity at 10 uM relative to control
[14] = target: Leucine-rich repeat serine/threonine-protein kinase 2 (Homo sapiens) (UniProt Q5S007); settings: 0.01 to 1 uM

Ribosomal protein S6 kinase alpha-5 (Homo sapiens), sequence (O75582 whole entry, looked up, the tested form may be a part): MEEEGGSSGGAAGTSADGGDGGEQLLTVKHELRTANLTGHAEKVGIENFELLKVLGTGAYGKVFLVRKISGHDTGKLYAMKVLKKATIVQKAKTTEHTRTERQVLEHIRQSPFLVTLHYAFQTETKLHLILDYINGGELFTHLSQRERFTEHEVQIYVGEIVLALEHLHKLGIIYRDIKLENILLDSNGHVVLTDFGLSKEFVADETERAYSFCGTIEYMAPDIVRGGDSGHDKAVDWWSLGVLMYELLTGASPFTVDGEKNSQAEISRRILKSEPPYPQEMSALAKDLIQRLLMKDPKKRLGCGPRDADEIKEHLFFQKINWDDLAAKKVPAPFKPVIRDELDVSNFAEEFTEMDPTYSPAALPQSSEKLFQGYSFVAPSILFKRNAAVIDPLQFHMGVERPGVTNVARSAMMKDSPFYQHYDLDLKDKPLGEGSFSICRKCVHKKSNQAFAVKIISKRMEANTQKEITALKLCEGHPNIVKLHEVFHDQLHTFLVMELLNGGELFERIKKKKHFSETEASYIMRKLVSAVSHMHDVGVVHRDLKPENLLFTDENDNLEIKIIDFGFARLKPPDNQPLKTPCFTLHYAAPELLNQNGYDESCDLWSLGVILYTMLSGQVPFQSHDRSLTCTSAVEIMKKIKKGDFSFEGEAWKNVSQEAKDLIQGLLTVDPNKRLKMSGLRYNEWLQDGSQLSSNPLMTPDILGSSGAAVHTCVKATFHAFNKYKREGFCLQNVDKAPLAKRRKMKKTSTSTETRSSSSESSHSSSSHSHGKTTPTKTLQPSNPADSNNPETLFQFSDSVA
Ephrin type-B receptor 4 (Homo sapiens), sequence (P54760 whole entry): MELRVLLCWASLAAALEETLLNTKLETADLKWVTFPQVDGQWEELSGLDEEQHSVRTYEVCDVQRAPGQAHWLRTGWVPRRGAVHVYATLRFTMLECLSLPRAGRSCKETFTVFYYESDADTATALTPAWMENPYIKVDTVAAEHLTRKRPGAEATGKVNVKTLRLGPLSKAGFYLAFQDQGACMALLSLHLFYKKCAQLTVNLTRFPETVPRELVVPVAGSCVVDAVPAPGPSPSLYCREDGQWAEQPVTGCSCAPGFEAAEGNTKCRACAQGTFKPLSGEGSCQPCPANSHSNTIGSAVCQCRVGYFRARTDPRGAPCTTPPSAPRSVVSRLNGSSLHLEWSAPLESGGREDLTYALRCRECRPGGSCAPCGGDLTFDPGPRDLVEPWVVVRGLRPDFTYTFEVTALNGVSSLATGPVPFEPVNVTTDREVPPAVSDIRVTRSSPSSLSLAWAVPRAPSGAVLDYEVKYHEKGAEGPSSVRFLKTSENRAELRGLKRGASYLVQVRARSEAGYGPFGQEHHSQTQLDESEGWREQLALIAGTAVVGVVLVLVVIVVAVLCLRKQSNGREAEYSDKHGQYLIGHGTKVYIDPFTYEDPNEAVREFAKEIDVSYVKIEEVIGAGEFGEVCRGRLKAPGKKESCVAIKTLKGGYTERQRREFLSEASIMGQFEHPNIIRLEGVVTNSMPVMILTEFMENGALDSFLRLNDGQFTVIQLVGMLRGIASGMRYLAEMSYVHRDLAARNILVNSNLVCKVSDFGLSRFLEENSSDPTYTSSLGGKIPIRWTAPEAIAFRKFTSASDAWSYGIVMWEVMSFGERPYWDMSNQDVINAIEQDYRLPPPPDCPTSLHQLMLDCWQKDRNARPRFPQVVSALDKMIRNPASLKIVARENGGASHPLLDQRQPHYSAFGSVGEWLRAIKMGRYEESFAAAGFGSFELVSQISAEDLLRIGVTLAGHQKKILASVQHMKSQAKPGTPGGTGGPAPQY
Casein kinase I isoform epsilon (Homo sapiens), sequence (P49674 whole entry, looked up, canonical isoform): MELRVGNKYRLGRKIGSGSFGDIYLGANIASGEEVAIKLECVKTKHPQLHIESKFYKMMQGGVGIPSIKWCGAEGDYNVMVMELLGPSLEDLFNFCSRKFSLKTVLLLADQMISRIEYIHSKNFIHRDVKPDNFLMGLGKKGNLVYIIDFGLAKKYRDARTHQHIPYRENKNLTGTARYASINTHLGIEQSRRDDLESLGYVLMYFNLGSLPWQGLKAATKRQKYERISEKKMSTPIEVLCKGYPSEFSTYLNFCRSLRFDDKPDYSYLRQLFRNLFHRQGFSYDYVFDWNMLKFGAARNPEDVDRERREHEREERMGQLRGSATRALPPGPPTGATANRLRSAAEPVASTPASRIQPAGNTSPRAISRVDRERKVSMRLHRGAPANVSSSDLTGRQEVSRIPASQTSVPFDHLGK
Protein kinase C eta type (Homo sapiens), sequence (P24723 whole entry): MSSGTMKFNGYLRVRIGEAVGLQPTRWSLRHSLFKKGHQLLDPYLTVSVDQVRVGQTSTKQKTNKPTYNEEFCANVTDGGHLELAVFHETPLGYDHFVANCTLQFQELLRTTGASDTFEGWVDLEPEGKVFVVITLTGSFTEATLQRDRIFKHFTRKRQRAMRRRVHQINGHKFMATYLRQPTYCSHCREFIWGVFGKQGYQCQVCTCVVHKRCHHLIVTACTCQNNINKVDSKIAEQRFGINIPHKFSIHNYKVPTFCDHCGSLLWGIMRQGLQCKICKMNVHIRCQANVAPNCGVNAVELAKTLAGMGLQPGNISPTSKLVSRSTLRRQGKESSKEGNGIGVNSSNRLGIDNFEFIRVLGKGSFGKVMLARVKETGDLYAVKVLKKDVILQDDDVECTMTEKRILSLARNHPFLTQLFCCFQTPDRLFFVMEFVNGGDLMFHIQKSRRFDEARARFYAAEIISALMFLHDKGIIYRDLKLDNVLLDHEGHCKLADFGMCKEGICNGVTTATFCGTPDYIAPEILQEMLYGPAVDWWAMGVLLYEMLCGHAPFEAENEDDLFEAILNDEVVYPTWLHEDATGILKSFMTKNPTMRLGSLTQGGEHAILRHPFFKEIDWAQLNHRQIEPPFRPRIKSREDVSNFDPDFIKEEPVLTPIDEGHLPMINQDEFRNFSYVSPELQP
Testis-specific serine/threonine-protein kinase 1 (Homo sapiens), sequence (Q9BXA7 whole entry): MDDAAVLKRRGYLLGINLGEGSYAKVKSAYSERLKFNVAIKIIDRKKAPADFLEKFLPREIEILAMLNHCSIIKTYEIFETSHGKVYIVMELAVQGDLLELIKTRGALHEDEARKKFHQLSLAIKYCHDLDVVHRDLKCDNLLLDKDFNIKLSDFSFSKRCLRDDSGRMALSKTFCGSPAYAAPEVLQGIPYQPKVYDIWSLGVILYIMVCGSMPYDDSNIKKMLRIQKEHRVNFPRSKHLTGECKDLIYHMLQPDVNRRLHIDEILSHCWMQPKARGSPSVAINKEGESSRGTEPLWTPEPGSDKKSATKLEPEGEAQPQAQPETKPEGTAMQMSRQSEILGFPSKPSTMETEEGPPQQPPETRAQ
High affinity nerve growth factor receptor (Homo sapiens), sequence (P04629 33-796 limits assumed): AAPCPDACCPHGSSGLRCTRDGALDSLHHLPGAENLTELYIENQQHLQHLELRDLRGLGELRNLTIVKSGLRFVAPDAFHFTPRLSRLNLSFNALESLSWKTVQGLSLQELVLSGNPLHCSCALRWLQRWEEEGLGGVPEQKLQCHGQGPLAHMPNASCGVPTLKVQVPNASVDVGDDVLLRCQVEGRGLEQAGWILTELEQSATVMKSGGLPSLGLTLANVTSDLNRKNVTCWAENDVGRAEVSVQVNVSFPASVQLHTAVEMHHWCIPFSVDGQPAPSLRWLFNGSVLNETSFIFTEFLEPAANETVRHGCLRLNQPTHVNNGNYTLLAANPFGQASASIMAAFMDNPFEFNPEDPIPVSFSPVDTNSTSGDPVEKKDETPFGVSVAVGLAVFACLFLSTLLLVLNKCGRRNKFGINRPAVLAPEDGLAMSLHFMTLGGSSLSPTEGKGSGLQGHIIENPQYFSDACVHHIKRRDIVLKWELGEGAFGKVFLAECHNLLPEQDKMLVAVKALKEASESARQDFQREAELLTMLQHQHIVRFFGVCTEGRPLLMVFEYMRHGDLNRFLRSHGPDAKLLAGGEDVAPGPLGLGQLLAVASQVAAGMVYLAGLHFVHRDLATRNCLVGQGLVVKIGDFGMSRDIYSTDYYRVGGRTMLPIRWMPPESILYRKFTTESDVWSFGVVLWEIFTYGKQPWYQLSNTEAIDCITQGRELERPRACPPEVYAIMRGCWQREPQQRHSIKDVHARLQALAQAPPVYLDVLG
Serine/threonine-protein kinase 3 (Homo sapiens), sequence (Q13188 whole entry): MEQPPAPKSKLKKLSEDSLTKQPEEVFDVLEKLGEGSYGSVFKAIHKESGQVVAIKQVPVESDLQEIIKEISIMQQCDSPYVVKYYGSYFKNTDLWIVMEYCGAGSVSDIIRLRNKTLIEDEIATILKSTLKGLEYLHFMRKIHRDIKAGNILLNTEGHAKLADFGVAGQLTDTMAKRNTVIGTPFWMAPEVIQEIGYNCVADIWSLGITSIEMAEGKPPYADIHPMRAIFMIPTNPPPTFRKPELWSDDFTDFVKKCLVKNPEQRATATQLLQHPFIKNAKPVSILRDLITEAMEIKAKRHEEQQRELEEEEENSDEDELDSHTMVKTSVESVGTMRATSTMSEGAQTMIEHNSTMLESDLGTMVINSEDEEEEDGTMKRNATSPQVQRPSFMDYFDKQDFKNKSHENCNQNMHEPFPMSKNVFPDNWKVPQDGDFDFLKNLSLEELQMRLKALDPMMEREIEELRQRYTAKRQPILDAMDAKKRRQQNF
Mitogen-activated protein kinase 9 (Homo sapiens), sequence (P45984 whole entry, looked up): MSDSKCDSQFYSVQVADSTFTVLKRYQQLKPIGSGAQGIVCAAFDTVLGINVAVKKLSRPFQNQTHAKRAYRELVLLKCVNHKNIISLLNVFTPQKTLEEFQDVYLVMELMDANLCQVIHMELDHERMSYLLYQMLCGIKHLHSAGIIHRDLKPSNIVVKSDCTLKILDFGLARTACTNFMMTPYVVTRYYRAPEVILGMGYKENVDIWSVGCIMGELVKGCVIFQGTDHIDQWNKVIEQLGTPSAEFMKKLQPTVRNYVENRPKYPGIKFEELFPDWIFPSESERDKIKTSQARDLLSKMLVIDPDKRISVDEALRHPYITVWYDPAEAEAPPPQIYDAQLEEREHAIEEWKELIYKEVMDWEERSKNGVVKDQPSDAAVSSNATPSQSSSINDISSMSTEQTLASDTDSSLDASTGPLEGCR

O=C(Nc1cccnc1)c1cc(-c2ccnc(F)c2)ccc1OCc1ccccc1
Activity [1]: 31%
Activity [2]: 63%
Activity [3]: 107%
Activity [4]: 118%
Activity [5]: 77%
Activity [6]: 41%
Activity [7]: 59%
inhibition (Mus musculus): Active
Activity [8]: 16%
Activity [9]: 113%
Activity [10]: 80%
Activity [11]: 103%
Activity [12]: 23%
Activity [13]: 74%
inhibition [14]: Active
